Experimental data as given in publication PMC10907882 (Pharmacology Research & Perspectives, 2024).

Columns and labels:
[1] = target: T1, mouse calpain‐2 (Mus musculus, UniProt O08529); experiment: Ex‐vivo calpain assay, mouse pons‐cerebellum membrane fractions, 2 mM calcium; assay type: biochemical; conditions: mouse brain enzymes
T1 sequence (O08529 1-700): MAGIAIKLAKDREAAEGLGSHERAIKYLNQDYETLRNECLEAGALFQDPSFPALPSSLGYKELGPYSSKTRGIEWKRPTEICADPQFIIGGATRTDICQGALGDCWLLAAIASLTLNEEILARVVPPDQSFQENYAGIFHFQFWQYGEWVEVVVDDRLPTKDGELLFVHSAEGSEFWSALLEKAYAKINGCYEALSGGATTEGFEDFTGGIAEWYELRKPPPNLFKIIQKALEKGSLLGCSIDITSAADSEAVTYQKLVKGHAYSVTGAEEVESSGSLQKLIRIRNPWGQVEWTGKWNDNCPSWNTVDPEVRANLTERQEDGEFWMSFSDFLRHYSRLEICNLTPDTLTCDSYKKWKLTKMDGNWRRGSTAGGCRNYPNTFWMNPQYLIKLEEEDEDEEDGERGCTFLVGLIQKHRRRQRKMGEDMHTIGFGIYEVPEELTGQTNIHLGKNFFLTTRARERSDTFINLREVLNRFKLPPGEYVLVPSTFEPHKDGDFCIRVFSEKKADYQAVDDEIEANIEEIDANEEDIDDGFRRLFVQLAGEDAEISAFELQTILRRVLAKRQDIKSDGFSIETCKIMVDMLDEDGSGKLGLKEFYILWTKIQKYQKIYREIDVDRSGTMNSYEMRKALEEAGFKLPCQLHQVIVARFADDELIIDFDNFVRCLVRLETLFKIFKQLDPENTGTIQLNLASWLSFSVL
T1 sequence (O88456 1-268 partner): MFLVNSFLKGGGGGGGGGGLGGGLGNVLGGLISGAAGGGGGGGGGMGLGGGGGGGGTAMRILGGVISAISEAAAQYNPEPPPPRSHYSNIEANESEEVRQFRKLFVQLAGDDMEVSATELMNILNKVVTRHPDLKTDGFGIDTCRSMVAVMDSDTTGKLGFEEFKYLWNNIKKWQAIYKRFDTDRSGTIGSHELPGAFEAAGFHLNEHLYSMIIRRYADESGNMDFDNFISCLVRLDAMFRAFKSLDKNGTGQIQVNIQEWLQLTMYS
How it was run: (§1)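 Membrane fractions from mouse pons-cerebellum were resuspended in 60 mM imidazole-HCl pH 7.3 with 5 mM cysteine and 2.5 mM β-mercaptoethanol and exposed to test compound concentrations. Calpain-1 was assayed in wild-type membranes with 20 μM calcium. Calpain-2 was assayed in calpain-1 knockout membranes with 2 mM calcium. Substrate was Suc-Leu-Tyr-AMC (0.5 mM). Two experiments.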

[2] = target: T2, human calpain‐1 (Homo sapiens, UniProt P07384); experiment: In vitro calpain assay; assay type: biochemical; conditions: read-out: K i for human calpain‐1; purified human calpain‐1; means ± SEM of three experiments or single experiment
T2 sequence (P07384 1-714): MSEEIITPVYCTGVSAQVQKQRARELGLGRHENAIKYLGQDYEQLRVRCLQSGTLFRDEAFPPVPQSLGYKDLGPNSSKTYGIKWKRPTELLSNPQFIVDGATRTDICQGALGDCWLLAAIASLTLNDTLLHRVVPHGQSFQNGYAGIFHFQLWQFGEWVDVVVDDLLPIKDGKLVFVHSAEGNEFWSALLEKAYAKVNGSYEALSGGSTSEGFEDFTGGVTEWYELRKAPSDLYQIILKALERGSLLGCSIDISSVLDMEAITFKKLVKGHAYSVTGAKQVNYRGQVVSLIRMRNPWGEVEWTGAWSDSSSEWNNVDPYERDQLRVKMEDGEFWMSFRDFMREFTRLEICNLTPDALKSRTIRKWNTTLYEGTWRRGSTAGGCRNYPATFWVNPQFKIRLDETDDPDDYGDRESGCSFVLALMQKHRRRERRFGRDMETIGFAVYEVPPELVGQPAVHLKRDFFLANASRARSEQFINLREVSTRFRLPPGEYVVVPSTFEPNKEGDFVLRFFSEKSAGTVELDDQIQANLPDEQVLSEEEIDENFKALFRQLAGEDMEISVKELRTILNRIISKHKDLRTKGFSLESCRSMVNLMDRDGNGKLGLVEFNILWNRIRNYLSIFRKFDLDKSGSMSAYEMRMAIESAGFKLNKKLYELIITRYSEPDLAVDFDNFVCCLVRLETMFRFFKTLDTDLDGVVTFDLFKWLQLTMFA
T2 sequence (P04632 1-268 partner): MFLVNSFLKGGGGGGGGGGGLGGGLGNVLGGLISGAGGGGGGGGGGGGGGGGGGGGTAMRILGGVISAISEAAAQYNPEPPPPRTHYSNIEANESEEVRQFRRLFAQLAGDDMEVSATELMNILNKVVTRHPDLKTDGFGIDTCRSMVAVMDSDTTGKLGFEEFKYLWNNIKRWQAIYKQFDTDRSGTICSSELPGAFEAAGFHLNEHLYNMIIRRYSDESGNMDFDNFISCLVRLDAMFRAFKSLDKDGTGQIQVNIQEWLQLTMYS
How it was run: (§2)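 Enzymes were purified human erythrocyte calpain-1 (8 μg) or bacterially expressed recombinant human calpain-2. Buffer was 60 mM imidazole-HCl pH 7.3 with 5 mM CaCl₂, 5 mM cysteine, 2.5 mM β-mercaptoethanol, 0.5 mM Suc-Leu-Tyr-AMC and test compound (0–20 μM). Reactions were started with enzyme and run at 30°C for 15 min, reading AMC fluorescence (380/450 nm) every 30 s. IC50 came from sigmoidal fits of linear rates; Ki from mean IC50 assuming competitive binding.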

[3] = tested on: calpain‐2; conditions: reported; cited from earlier work
[4] = target: T3, mouse calpain‐1 (Mus musculus, UniProt O35350); experiment: Ex‐vivo calpain assay, mouse pons‐cerebellum membrane fractions, 20 μM calcium; assay type: biochemical; conditions: read-out: IC50 for mouse calpain‐1, endogenous brain calpain‐1, membrane fractions
T3 sequence (O35350 1-713): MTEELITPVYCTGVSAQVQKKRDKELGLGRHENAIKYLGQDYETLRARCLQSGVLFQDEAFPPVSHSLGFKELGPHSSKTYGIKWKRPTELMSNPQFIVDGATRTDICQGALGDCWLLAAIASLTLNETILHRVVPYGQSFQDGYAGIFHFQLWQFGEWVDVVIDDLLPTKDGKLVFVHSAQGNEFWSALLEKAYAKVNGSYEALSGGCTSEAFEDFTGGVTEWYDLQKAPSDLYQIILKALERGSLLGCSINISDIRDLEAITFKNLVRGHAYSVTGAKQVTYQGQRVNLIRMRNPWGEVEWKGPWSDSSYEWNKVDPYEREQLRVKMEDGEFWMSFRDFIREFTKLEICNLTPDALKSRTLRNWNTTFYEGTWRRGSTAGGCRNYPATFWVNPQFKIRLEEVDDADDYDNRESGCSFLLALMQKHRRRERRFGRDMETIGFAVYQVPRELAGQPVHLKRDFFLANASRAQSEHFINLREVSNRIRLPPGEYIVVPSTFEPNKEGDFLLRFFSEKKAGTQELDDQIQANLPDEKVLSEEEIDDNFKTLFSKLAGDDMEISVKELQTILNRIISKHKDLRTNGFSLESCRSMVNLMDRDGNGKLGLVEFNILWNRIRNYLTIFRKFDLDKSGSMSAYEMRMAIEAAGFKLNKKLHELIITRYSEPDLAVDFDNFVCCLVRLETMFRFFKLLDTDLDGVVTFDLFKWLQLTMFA
T3 sequence (O88456 1-268 partner): T1 sequence (O88456 1-268 partner)
How it was run: as §1

[5] = target: T4, rec human calpain‐2 (Homo sapiens, UniProt P17655); experiment: In vitro calpain assay; assay type: biochemical
T4 sequence (P17655 1-700): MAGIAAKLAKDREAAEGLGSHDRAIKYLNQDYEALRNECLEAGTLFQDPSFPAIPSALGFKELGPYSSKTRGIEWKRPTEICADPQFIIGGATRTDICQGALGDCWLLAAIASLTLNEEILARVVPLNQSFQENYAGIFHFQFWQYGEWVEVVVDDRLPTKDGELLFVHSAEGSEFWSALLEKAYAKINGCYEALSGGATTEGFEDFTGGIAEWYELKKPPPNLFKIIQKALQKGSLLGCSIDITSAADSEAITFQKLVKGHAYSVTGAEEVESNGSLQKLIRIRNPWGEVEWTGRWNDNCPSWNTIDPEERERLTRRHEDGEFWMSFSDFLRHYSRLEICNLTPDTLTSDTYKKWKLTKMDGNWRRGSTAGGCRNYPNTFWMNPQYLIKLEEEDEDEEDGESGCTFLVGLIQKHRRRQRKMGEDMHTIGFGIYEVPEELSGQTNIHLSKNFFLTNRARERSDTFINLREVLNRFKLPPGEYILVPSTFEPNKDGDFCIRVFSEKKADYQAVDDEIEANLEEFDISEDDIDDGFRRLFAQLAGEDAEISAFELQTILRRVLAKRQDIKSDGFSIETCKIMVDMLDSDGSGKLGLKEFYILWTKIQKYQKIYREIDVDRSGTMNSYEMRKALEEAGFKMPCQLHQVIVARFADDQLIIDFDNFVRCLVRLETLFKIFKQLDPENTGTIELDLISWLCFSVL
How it was run: as §2

[6] = twice‐daily dosing for 2 weeks; healthy elderly and patients with mild to moderate Alzheimer's disease; cited from earlier work

| Ratio 1/2 (IC50 calpain‐1 / calpain‐2) [1] | Ki [2] | IC50 [4] | Ratio 1/2 (K i calpain‐1 / calpain‐2) ([5]; human enzymes) | Ki ([5]; read-out: K i for rec human calpain‐2, recombinant human calpain‐2, means ± SEM of three experiments or single experiment) | SMILES | difference in K i values for calpain‐2 vs calpain‐1 [3] | adverse effects in Phase I [6] |
| --- | --- | --- | --- | --- | --- | --- | --- |
| 26 | 124 ± 6 nM | 1130 nM | 2.3 | 55 ± 7 nM | CCC(NC(=O)[C@H](CC(C)C)NC(=O)OCc1ccccc1)C(=O)C(=O)NCc1cc(OC)cc(OC)c1 (stereo partly shown) [Compound C2I, Z‐Leu‐Abu‐CONH‐CH2‐C6H3(3,5‐(OMe)2)] | 100 fold |  |
|  |  |  |  |  | O=C(NC1CC1)C(=O)C(Cc1ccccc1)NC(=O)[C@H]1CCC(=O)N1Cc1ccccc1 (stereo partly shown) [ABT‐957] |  | did not result in significant adverse effects |
